The values below come from ChEMBL document CHEMBL4732088, “Identification and optimization of piperlongumine analogues as potential antioxidant and anti-inflammatory agents via activation of Nrf2” (Eur J Med Chem, 2021).

SMILES strings stand for the structures. Activity calls are given as the source filed them. The calls are words filed in the database; no cut-off is given here.

For data set [1], the system named is PC-12. Kind of data set: Neuroprotective activity against 6-OHDA-induced cell damage in rat PC12 cells assessed as cell viability at 20 uM after 24 hrs by MTT assay (reference value: 45.23 +/- 4.37 %). Format: functional. To be noted: for viability at 20 µM: read-out: Activity.
Data set [2] relates to PC-12. Kind of data set: Neuroprotective activity against H2O2-induced cell damage in rat PC12 cells at 20 uM after 24 hrs by MTT assay. Type of data set: functional, cell-based. On the technique in general: Tetrazolium dyes change colour on reduction, which living cells bring about.
In data set [3] the test system is PC-12. Kind of data set: Neuroprotective activity against 6-OHDA-induced cell damage in rat PC12 cells at 20 uM after 24 hrs by MTT assay. Format: functional, cell-based.
Data set [4] deals with PC-12. In words: Neuroprotective activity against H2O2-induced cell damage in rat PC12 cells assessed as cell viability at 20 uM after 24 hrs by MTT assay (reference value: 46 +/- 4.12 %). Format: functional. To be noted: read-out: Activity.
The subject of data set [5] is PC-12. Kind of data set: Cytotoxicity against rat PC12 cells at 50 uM by MTT assay. Format: cell-based. To be noted: pc-12, 50 µM. A digest of the protocol: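 Rat PC12 cells exposed to compounds at 50 μM; viability by MTT assay.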
The test system of data set [6] is PC-12. Kind of data set: Upregulation of Nrf2 expression in rat PC12 cells at 20 uM after 24 hrs by Western blot analysis. Format: functional, cell-based. A digest of the protocol: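 Rat PC12 cells exposed to compound for 24 h. Nrf2 protein detected by western blot. Mean ± SD, n = 3.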

For the compound `O=C(/C=C/c1ccccc1)N1CCNC1=O`, the outcome in the data set on PC-12 [1], in the data set on PC-12 [2] and in the data set with PC-12 [3] was Active.

Turning to `CC(=O)N/C(=C\c1ccccc1)C(=O)N1CCN(C(=O)C(C)(C)C)C1=O`, the results for the viability at 20 µM in the data set with PC-12 [4] and with PC-12 [1] were 72.7% and 71.2%, respectively.

In the case of `CC(C)(C)C(=O)N1CCN(C(=O)/C=C/c2ccncc2)C1=O`, the values for the viability at 20 µM in the data set on PC-12 [4] and in the data set on PC-12 [1] were 71.1% and 69.6%, respectively.

For the compound `O=C(/C=C/c1ccco1)N1CCNC1=O`, the results for the viability at 20 µM in the data set with PC-12 [4] and in the data set on PC-12 [1] were 64.1% and 60%, respectively.

`CC(C)(C)C(=O)N1CCN(C(=O)/C=C/c2cccs2)C1=O`: the viability at 20 µM in the data set on PC-12 [4] was 69.2%; with PC-12 [1] it was 68.2%.

For `O=C(/C=C/c1cccs1)N1CCNC1=O`, the viability at 20 µM in the data set with PC-12 [4] was 65.2%; in the data set with PC-12 [1], 64.2%.

For `CC(C)(C)C(=O)N1CCN(C(=O)/C=C/c2ccc(C(F)(F)F)cc2)C1=O`, the viability at 20 µM in the data set with PC-12 [4] worked out at 72.5%; in the data set with PC-12 [1], 71.1%.

As for `O=C(CCc1ccc(F)cc1)N1CCNC1=O`, the viability at 20 µM was 53.6% in the data set on PC-12 [4] and 56.3% in the data set with PC-12 [1].

As to `CC(C)(C)C(=O)N1CCN(C(=O)/C=C/c2ccc(C#N)cc2)C1=O`, the viability at 20 µM worked out at 71.4% with PC-12 [4] and 71.1% in the data set on PC-12 [1].

For `CC(C)(C)C(=O)N1CCN(C(=O)/C=C/c2ccc3c(c2)OCO3)C1=O`, the viability at 20 µM was found to be 63.3% in the data set with PC-12 [4] and 62.3% in the data set with PC-12 [1].

In the case of `O=C(/C=C/c1ccc(F)cc1)N1CCN(C(=O)c2cccs2)C1=O`, the viability at 20 µM worked out at 62.2% with PC-12 [4] and 60.8% in the data set with PC-12 [1].

On to `CC(C)(C)C(=O)N1CCN(C(=O)/C=C/c2cccc(Cl)c2)C1=O`, for which the viability at 20 µM with PC-12 [4] stood at 69.2%; in the data set with PC-12 [1], 68.3%.

As to `CN(C)C(=O)N1CCN(C(=O)/C=C/c2ccc(F)cc2)C1=O`, the values for the viability at 20 µM in the data set on PC-12 [4] and in the data set with PC-12 [1] were 73.8% and 71.3%, respectively.

With `C=C(C)C(=O)N1CCN(C(=O)/C=C/c2ccc(F)cc2)C1=O`, in the data set with PC-12 [5], the Activity result is recorded as “Toxic”. The viability at 20 µM came out at 38% in the data set with PC-12 [4] and 30.2% with PC-12 [1].

Consider `CC(C)(C)C(=O)N1CCN(C(=O)/C=C/c2cccc3ccccc23)C1=O`, for which the viability at 20 µM stood at 72.3% in the data set on PC-12 [4] and 71.8% in the data set on PC-12 [1].

For `CCC(=O)N1CCN(C(=O)/C=C/c2ccc(F)cc2)C1=O`, the results for the viability at 20 µM in the data set on PC-12 [4] and in the data set on PC-12 [1] were 71.6% and 70.2%, respectively.

`CC(C)(C)C(=O)N1CCN(C(=O)/C=C/c2ccc(Cl)cc2)C1=O`: the viability at 20 µM amounted to 72% in the data set with PC-12 [4] and 71.1% with PC-12 [1].

On to `CC(C)(C)C(=O)N1CCN(C(=O)/C=C/c2ccc(F)cc2)C1=O`, for which the viability at 20 µM with PC-12 [4] was found to be 73.6%; in the data set on PC-12 [1] it was 72.2%.

Regarding `CC(C)(C)C(=O)N1CCN(C(=O)/C=C/c2c(F)cccc2Cl)C1=O`, the viability at 20 µM in the data set with PC-12 [1] came out at 71.1%.

For `CC(C)(C)C(=O)N1CCN(C(=O)/C=C/c2cccc(F)c2)C1=O`, the viability at 20 µM in the data set with PC-12 [4] is 71%; with PC-12 [1], 69.3%.

Consider `O=C(/C=C/c1ccc(F)cc1)N1CCN(C(=O)c2ccccc2)C1=O`, for which the results for the viability at 20 µM in the data set with PC-12 [4] and with PC-12 [1] were 63.3% and 60.3%, respectively.

With `CCN(C)C(=O)N1CCN(C(=O)CCc2ccc(F)cc2)C1=O`, the figures for the viability at 20 µM in the data set with PC-12 [4] and in the data set with PC-12 [1] were 59.5% and 62.5%, respectively.

Take `O=C(/C=C/c1ccc(F)cc1)N1CCN(C(=O)N2CCCCC2)C1=O`: the results for the viability at 20 µM in the data set on PC-12 [4] and with PC-12 [1] were 72.8% and 72.1%, respectively.

`CC(C)(C)C(=O)N1CCN(C(=O)/C=C/c2ccco2)C1=O`: the viability at 20 µM in the data set with PC-12 [4] was 69.7%; with PC-12 [1], 68.3%.

As for `CC(=O)N1CCN(C(=O)/C=C/c2ccc(F)cc2)C1=O`, the viability at 20 µM in the data set with PC-12 [4] was 70.4%; in the data set with PC-12 [1] it was 72.3%.

As to `CC(C)(C)C(=O)N1CCN(C(=O)/C=C/c2ccccc2Cl)C1=O`, the viability at 20 µM with PC-12 [4] turned out to be 70%; with PC-12 [1], 69%.

With `COc1cc(/C=C/C(=O)N2CCC=CC2=O)cc(OC)c1OC` [PIPLARTINE], in the data set with PC-12 [5], the Activity result is listed as “Toxic”.

On to `N#Cc1ccc(C(=O)N2CCN(C(=O)/C=C/c3ccc(F)cc3)C2=O)cc1`, for which the Activity result in the data set with PC-12 [5] is “Toxic”. The viability at 20 µM with PC-12 [4] was found to be 55.1%; with PC-12 [1], 52.3%.

`O=C(/C=C/c1ccc(F)cc1)N1CCN(C(=O)CCCl)C1=O`: in the data set on PC-12 [5], the Activity result is “Toxic”. Moreover, the results for the viability at 20 µM in the data set on PC-12 [4] and in the data set with PC-12 [1] were 43.2% and 37.1%, respectively.

In the case of `C=CC(=O)N1CCN(C(=O)/C=C/c2ccc(F)cc2)C1=O`, in the data set with PC-12 [5], the Activity result is reported as “Toxic”. For the same compound, the viability at 20 µM with PC-12 [4] was 44%; with PC-12 [1], 43.8%.

Regarding `CCCC(=O)N1CCN(C(=O)/C=C/c2ccc(F)cc2)C1=O`, the viability at 20 µM was 70.2% in the data set with PC-12 [4] and 69.3% in the data set with PC-12 [1].

With `O=C(/C=C/c1ccccc1)N1CCCCC1=O`, the result with PC-12 [1], in the data set with PC-12 [2] and in the data set with PC-12 [3] was Active.

For `O=C(/C=C/c1ccccc1)N1CCCNC1=O`, the result with PC-12 [1], in the data set with PC-12 [2] and in the data set on PC-12 [3] was Active.

With `CC(C)(C)C(=O)N1CCN(C(=O)/C=C/c2ccccc2F)C1=O`, the viability at 20 µM came to 72.4% in the data set on PC-12 [4] and 72.3% in the data set on PC-12 [1].

In the case of `CC(C)(C)C(=O)N1CCN(C(=O)/C=C/c2ccccc2)C1=O`, the viability at 20 µM in the data set with PC-12 [4] was 61.5%; in the data set on PC-12 [1], 60.1%.

As for `O=C(/C=C/c1ccc(F)cc1)N1CCNC1=O`, the viability at 20 µM turned out to be 68.6% in the data set with PC-12 [4] and 69.1% with PC-12 [1]. Moreover, the outcome in the data set with PC-12 [6] was Active.

Take `O=C(/C=C/c1ccc(C(F)(F)F)cc1)N1CCNC1=O`: the viability at 20 µM with PC-12 [4] was determined as 67.7%; in the data set with PC-12 [1], 65.3%.
